Drawing on ChEMBL document CHEMBL1143331, “The synthesis and structure-activity relationship of substituted N-phenyl anthranilic acid analogs as amyloid aggregation inhibitors” (Bioorg Med Chem Lett, 2009), this text covers Activity and IC50 for one molecule.

The subject of test [1] is Mus musculus. In words: Reduction in senile plaque load in Tg2576 mouse overexpressing human betaAPP695SWE at 60 mg/kg/day, po administered with chow for 3 months. The test is classed as functional. Set-up: scale not given: the % may be the effect or the level left.
The subject of test [2] is Mus musculus. In words: Reduction in senile plaque load in Tg2576 mouse overexpressing human betaAPP695SWE at 60 mg/kg/day, po administered with chow for 7 months. The test is classed as functional. Further details: scale not given: the % may be the effect or the level left.
For test [3], the system named is Mus musculus. In words: Reduction in mean senile plaque area in Tg2576 mouse overexpressing human betaAPP695SWE at 60 mg/kg/day, po administered with chow. The test is classed as functional. Set-up: scale not given: the % may be the effect or the level left.
Test [4] can be described thus: Inhibition of amyloid beta (1 to 40) aggregation by beta amyloid self seeding radioassay. In short, it runs like this: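 Aβ(1-40) at 30 μM unlabeled, plus a tracer amount of 125I-Aβ(1-40), incubated with compound in 50 mM NaPi, 150 mM NaCl, 1 M urea, 0.02% w/v NaN3, pH 7.5. Radiolabeled fibrils retained on a 0.2 µm filter were measured. Eight compound concentrations were tested, and IC50 was taken by logit transformation of the titration curves. Values are the average of two separate experiments.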

Test [5] is described as follows: Inhibition of amyloid beta (1 to 40) aggregation by beta amyloid self seeding thioflavin T assay. In short, it runs like this: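 Compound was incubated with 30 μM Aβ(1-40) in 50 mM NaPi, 150 mM NaCl, 1 M urea, 0.02% w/v NaN3, pH 7.5. Thioflavin T at 5 µM was added after fibril formation, and fluorescence was read as β-sheet fibril content. IC50 came from eight concentrations by logit transformation of the titration curves. Values are the mean of two separate experiments.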

As to `O=C(O)c1ccccc1Nc1ccc(CCCc2ccc(Cl)c(Cl)c2)cc1`, the Activity with Mus musculus [1] is recorded as 45%; with Mus musculus [2], 47%; in the test on Mus musculus [3], 2.6%. Moreover, the IC50 (commonly the concentration needed to halve the response being measured) in test [4] is 25 µM; in test [5], 1 µM.
